Among the data in ChEMBL document CHEMBL1128288, “7-Azetidinylquinolones as antibacterial agents. 3. Synthesis, properties and structure-activity relationships of the stereoisomers containing a 7-(3-amino-2-methyl-1-azetidinyl) moiety” (J Med Chem, 1995) are MIC, solubility and AUC values, retold here.

The subject of data set [1] is Staphylococcus aureus. The data set can be described thus: In vitro antibacterial activity measured as minimum inhibitory concentration was evaluated on Staphylococcus aureus ATCC 25178 (Sa). Format: functional. To be noted: Staphylococcus aureus, ATCC 25178; read-out: MIC. A digest of the protocol: (§1)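 Serial 2-fold agar dilution in Mueller Hinton medium, run side by side with reference quinolones. Inoculum 10^5 cfu/mL; compound range 0.007–16 µg/mL.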

For data set [2], the system named is Enterobacter cloacae. In words: In vitro antibacterial activity measured as minimum inhibitory concentration, was evaluated on Enterobacter cloacae ATCC 23355 (Ecl). Format: functional. Conditions: Enterobacter cloacae, ATCC 23355; read-out: MIC.
Data set [3] deals with Bacillus subtilis. In words: In vitro antibacterial activity measured as minimum inhibitory concentration was evaluated on Bacillus subtilis ATCC 6633(Bs). Format: functional. Conditions: Bacillus subtilis, ATCC 6633; read-out: MIC. A digest of the protocol:
as §1

Data set [4] concerns Pseudomonas aeruginosa. In words: In vitro antibacterial activity measured as minimum inhibitory concentration was evaluated on Pseudomonas aeruginosa ATCC 10145 (Pa). Format: functional. To be noted: Pseudomonas aeruginosa, ATCC 10145; read-out: MIC. The method, boiled down: as §1
The nature of data set [5]: Solubility in water was determined at 25 degrees Centigrade. Format: physicochemical. A digest of the protocol: (§2)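 Excess solid was shaken 24 h at 25 °C in water or in 0.05 M phosphate buffer pH 7.4, then filtered (0.22 µm) with the first portion discarded. The filtrate was diluted with 0.1 N HCl or NaOH and measured spectrophotometrically at the compound's absorbance maximum.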

For data set [6], the system named is Enterococcus faecalis. In words: In vitro antibacterial activity measured as minimum inhibitory concentration was evaluated on Streptococcus faecalis ATCC 10541 (Sf). Format: functional. To be noted: Enterococcus faecalis, ATCC 10541; read-out: MIC. The method, boiled down:
as §1

Data set [7] relates to Bacillus cereus. In words: In vitro antibacterial activity measured as minimum inhibitory concentration was evaluated on Bacillus cereus ATCC 11778 (Bc). To be noted: Bacillus cereus, ATCC 11778; read-out: MIC. Format: functional. A digest of the protocol:
as §1

In data set [8] the test system is Klebsiella pneumoniae. In words: In vitro antibacterial activity measured as minimum inhibitory concentration was evaluated on klebsiella pneumoniae ATCC 10031 (Kp). Format: functional. Conditions: Klebsiella pneumoniae, ATCC 10031; read-out: MIC. The method, boiled down:
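Serial 2-fold agar dilution in Mueller Hinton medium, run side by side with reference quinolones.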

Data set [9] concerns Staphylococcus epidermidis. In words: In vitro antibacterial activity measured as minimum inhibitory concentration was evaluated on Staphylococcus epidermidis ATCC 155-1 (Se). Format: functional. Conditions: Staphylococcus epidermidis, ATCC 155-1; read-out: MIC. A digest of the protocol:
as §1

Data set [10] concerns Proteus vulgaris. The data set can be described thus: In vitro antibacterial activity measured as minimum inhibitory concentration was evaluated on proteus vulgaris ATCC 8427 (Pv). Format: functional. Conditions: Proteus vulgaris, ATCC 8427; read-out: MIC. The method, boiled down:
as §1

Data set [11] relates to Escherichia coli. In words: In vitro antibacterial activity measured as minimum inhibitory concentration, was evaluated on Escherichia coli ATCC 23559(Ec). To be noted: Escherichia coli, ATCC 23559; read-out: MIC. Format: functional. A digest of the protocol: as §1
Data set [12] relates to Morganella morganii. The data set can be described thus: In vitro antibacterial activity measured as minimum inhibitory concentration was evaluated on morganella morganii ATCC 8019 (Mm). To be noted: Morganella morganii, ATCC 8019; read-out: MIC. Format: functional. The method, boiled down:
as §1

The nature of data set [13]: Solubility at pH 7.4 buffer. Format: physicochemical. A digest of the protocol: as §2
For data set [14] the following is noted: mouse, in vivo, po, 50 mg/kg.

≈ marks a conversion by molar mass, not a printed value.

For the compound `CCC[C@H](N)C(=O)N[C@@H]1CN(c2cc3c(cc2F)c(=O)c(C(=O)O)cn3-c2ccc(F)cc2F)[C@H]1C`, the MIC (commonly the lowest concentration that inhibits growth of the organism) was 0.5 µg/mL (≈ 0.995 µM) in data set [1]; 1 µg/mL (≈ 1.99 µM) in data set [2]; 0.25 µg/mL (≈ 0.498 µM) in data set [3]; 16 µg/mL (≈ 31.8 µM) in data set [4]; 4 µg/mL (≈ 7.96 µM) in data set [6]; 0.5 µg/mL (≈ 0.995 µM) in data set [7]. The MIC in data set [8] worked out at 0.25 µg/mL (≈ 0.498 µM); in data set [9], 0.5 µg/mL (≈ 0.995 µM); in data set [10], 8 µg/mL (≈ 15.9 µM); in data set [11] it was 0.5 µg/mL (≈ 0.995 µM); in [12], 4 µg/mL (≈ 7.96 µM). Besides, the solubility in data set [5] and in data set [13] was > 500 µg/mL each time.
For the compound `C[C@@H]1[C@@H](NC(=O)[C@@H](C)N)CN1c1nc2c(cc1F)c(=O)c(C(=O)O)cn2C1CC1`, the MIC in data set [1] amounted to 1 µg/mL (≈ 2.48 µM); in [2] it was 4 µg/mL (≈ 9.92 µM); in data set [3] it was 0.5 µg/mL (≈ 1.24 µM); in data set [4], 16 µg/mL (≈ 39.7 µM); in data set [6], 1 µg/mL (≈ 2.48 µM); in [7] it was 1 µg/mL (≈ 2.48 µM). The minimum inhibitory concentration (MIC) in [8] turned out to be 8 µg/mL (≈ 19.8 µM); in data set [9] it was 0.25 µg/mL (≈ 0.62 µM); in data set [10], 8 µg/mL (≈ 19.8 µM); in data set [11], 1 µg/mL (≈ 2.48 µM); in [12], 8 µg/mL (≈ 19.8 µM). The solubility in [5] and in data set [13] was > 500 µg/mL each time. In addition, in [14], the AUC (usually the area under the concentration-time curve, a measure of exposure) is 0 ng·h/mL.
On to `C[C@H](N)C(=O)N[C@@H](C)C(=O)N[C@@H]1CN(c2nc3c(cc2F)c(=O)c(C(=O)O)cn3C2CC2)[C@H]1C`, for which the MIC in data set [1] was 4 µg/mL (≈ 8.43 µM); in [2] it was 2 µg/mL (≈ 4.22 µM); in [3], 1 µg/mL (≈ 2.11 µM); in [4] it was 16 µg/mL (≈ 33.7 µM); in [6], 16 µg/mL (≈ 33.7 µM); in data set [7], 16 µg/mL (≈ 33.7 µM). Also, the minimal inhibitory concentration (MIC) amounted to 8 µg/mL (≈ 16.9 µM) in [8]; 8 µg/mL (≈ 16.9 µM) in data set [9]; 8 µg/mL (≈ 16.9 µM) in [10]; 2 µg/mL (≈ 4.22 µM) in data set [11]; 4 µg/mL (≈ 8.43 µM) in data set [12]. Moreover, the solubility in [5] and in data set [13] was > 500 µg/mL each time. For the same compound, the exposure (AUC) in data set [14] is 19200 ng·h/mL.
`C[C@H](N)C(=O)N[C@@H]1CN(c2nc3c(cc2F)c(=O)c(C(=O)O)cn3C2CC2)[C@H]1C`: the MIC in data set [1] worked out at 0.5 µg/mL (≈ 1.24 µM); in data set [2], 0.12 µg/mL (≈ 0.297 µM); in [3], 0.12 µg/mL (≈ 0.297 µM); in data set [4] it was 8 µg/mL (≈ 19.8 µM); in data set [6], 8 µg/mL (≈ 19.8 µM); in data set [7], 1 µg/mL (≈ 2.48 µM). The minimal inhibitory concentration (MIC) in [8] was 0.06 µg/mL (≈ 0.149 µM); in data set [9], 0.5 µg/mL (≈ 1.24 µM); in data set [10], 1 µg/mL (≈ 2.48 µM); in data set [11], 0.12 µg/mL (≈ 0.297 µM); in data set [12] it was 0.5 µg/mL (≈ 1.24 µM). For the same compound, the solubility in data set [5] and in data set [13] was > 500 µg/mL in each case. Besides, the exposure (AUC) in data set [14] was determined as 28800 ng·h/mL.
In the case of `C[C@@H](N)C(=O)N[C@@H]1CN(c2nc3c(cc2F)c(=O)c(C(=O)O)cn3C2CC2)[C@H]1C`, the MIC is 0.25 µg/mL (≈ 0.62 µM) in [1]; 0.25 µg/mL (≈ 0.62 µM) in [2]; 0.12 µg/mL (≈ 0.297 µM) in data set [3]; 8 µg/mL (≈ 19.8 µM) in data set [4]; 1 µg/mL (≈ 2.48 µM) in [6]; 0.5 µg/mL (≈ 1.24 µM) in data set [7]. The MIC in [8] stood at 0.5 µg/mL (≈ 1.24 µM); in data set [9], 1 µg/mL (≈ 2.48 µM); in [10] it was 2 µg/mL (≈ 4.96 µM); in [11] it was 0.25 µg/mL (≈ 0.62 µM); in [12] it was 2 µg/mL (≈ 4.96 µM). Further, the solubility (commonly the dissolved amount per volume that the medium holds) was found to be 495 µg/mL (≈ 1230 µM) in data set [5] and 386 µg/mL (≈ 957 µM) in data set [13]. This compound registered an AUC in [14] of 400 ng·h/mL.
